# Test results taken from ChEMBL document CHEMBL4330169, “Bioactive Diterpenoids from the Stems of Euphorbia royleana” (J Nat Prod, 2019).
# Tested on: BV-2
# Assay: Anti-inflammatory activity in mouse BV2 cells assessed as reduction in LPS-induced nitric oxide production by Griess assay
# Format: functional, cell-based
# Procedure, shortened: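 NO release from LPS-stimulated BV-2 cells was measured by the Griess reaction, and IC50 values were derived. SMT (2-methyl-2-thiopseudourea, sulfate) served as the positive control. Data come from three experiments. The procedure otherwise follows a previously published method.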
row,IC50 [µM],Compound
1,38.4,CC1=C2C=C3CC[C@@H]4C(C)(C)CC[C@H](O)[C@@]4(C)[C@@H]3C[C@@H]2OC1=O
2,3.7,CSC(=N)N
3,> 50,C=C1C[C@@]23CC[C@@H]4C(C)(C)[C@H](O)CC[C@@]4(C)[C@@H]2C[C@@H]1[C@@H](O)C3=O
4,> 50,CC(=O)O[C@H]1C2=C(C[C@H]3OC(=O)C(C)=C13)[C@@]1(C)[C@H](CC2)C(C)(C)CC[C@@H]1O
5,> 50,C=C[C@]1(C)C=C2CC[C@H]3[C@](C)(C=O)[C@@H](O)CC[C@]3(C)[C@H]2CC1 [SANDARACOPIMARADIENOLAL]
6,19.3,C/C=C(\C)C(=O)OC[C@]1(C)C(=O)CC[C@@]2(C)[C@@H]3CC[C@@H]4C[C@@]3(CC[C@@H]21)C[C@@]4(O)CO
7,> 50,C=C[C@@]1(C)C=C2CC[C@@H]3[C@@](C)(O)[C@H](O)CC[C@@]3(C)[C@@H]2C[C@@H]1O
8,12,CC(=O)O[C@H]1CCC(C)(C)[C@H]2CCC3=CC4=C(C)C(=O)O[C@@H]4C[C@H]3[C@]12C
9,> 50,CC(=O)OC[C@]1(C)C(=O)CC[C@@]2(C)[C@@H]3C[C@@H]4CC[C@@]3(CC[C@@H]21)C[C@@]4(O)CO
10,> 50,CC1=C2[C@@H](O)C3=C(C[C@H]2OC1=O)[C@@]1(C)[C@H](CC3)C(C)(C)CC[C@@H]1O
11,> 50,CO[C@H]1[C@H]2[C@@H]([C@@H](OC(C)=O)[C@@H](C)C(=O)[C@@]34C[C@H](C)[C@H](OC(C)=O)[C@]3(/C=C(\C)[C@H]1O)O4)C2(C)C
12,> 50,C/C=C(/C)C(=O)O[C@@H]1/C(C)=C/[C@@]23O[C@@]2(C[C@H](C)[C@@H]3O)C(=O)[C@H](C)[C@H](OC(C)=O)[C@@H]2[C@H]([C@@H]1OC)C2(C)C
13,14.5,C/C=C(/C)C(=O)O[C@H]1C(C)=C[C@]23C(=O)[C@@H](C=C(C)[C@@H](O)[C@]12O)[C@H]1[C@@H](C[C@H]3C)[C@@]1(C)COC(=O)c1ccccc1
14,32.6,CCC(C)C(=O)OC[C@]1(C)C(=O)CC[C@@]2(C)[C@@H]3CC[C@@H]4C[C@@]3(CC[C@@H]21)C[C@@]4(O)CO (stereo partly specified)
15,32.3,C=C[C@@]1(C)C=C2CC[C@@H]3[C@@](C)(C=O)[C@H](O)CC[C@@]3(C)[C@@H]2C[C@@H]1O
16,> 50,CC1=C2C=C3CC[C@@H]4[C@@](C)(CO)CC[C@H](O)[C@@]4(C)[C@@H]3C[C@H]2OC1=O
17,> 50,C=C1C[C@@]23CC[C@@H]4C(C)(C)C(=O)CC[C@@]4(C)[C@@H]2C[C@@H]1[C@@H](O)C3=O
18,> 50,CC(=O)O[C@@H]1[C@@H]2[C@H]([C@H](OC(=O)c3ccccc3)[C@H](OC(C)=O)/C(C)=C/[C@@]34O[C@@]3(C[C@H](C)[C@@H]4OC(C)=O)C(=O)[C@@H]1C)C2(C)C
19,> 50,C[C@H]1C(=O)CC[C@]2(C)[C@@H]1CC[C@@]13CC[C@@H](C[C@H]12)[C@](O)(CO)C3
20,> 50,C=C1C[C@@]23CC[C@@H]4C(C)(C)[C@@H](O)CC[C@@]4(C)[C@@H]2C[C@@H]1[C@@H](O)C3=O

row,Compound,IC50 [µM]
1,C/C=C(/C)C(=O)O[C@H]1C(C)=C[C@]23C(=O)[C@@H](C=C(C)[C@@H](O)[C@]12O)[C@H]1[C@@H](C[C@H]3C)[C@@]1(C)COC(=O)/C(C)=C/C,28.6
